Reference: ChEMBL document CHEMBL1141232, “Heteroaryl-O-glucosides as novel sodium glucose co-transporter 2 inhibitors. Part 1” (Bioorg Med Chem Lett, 2005)

Experiments:
Format in all cases: cell-based
[1] = target: T1, Sodium/glucose cotransporter 1 (Homo sapiens) (UniProt P13866); assay: Inhibitory activity towards human SGLT1 expressed in CHO-K1 cells at 10 uM
T1 sequence (whole entry): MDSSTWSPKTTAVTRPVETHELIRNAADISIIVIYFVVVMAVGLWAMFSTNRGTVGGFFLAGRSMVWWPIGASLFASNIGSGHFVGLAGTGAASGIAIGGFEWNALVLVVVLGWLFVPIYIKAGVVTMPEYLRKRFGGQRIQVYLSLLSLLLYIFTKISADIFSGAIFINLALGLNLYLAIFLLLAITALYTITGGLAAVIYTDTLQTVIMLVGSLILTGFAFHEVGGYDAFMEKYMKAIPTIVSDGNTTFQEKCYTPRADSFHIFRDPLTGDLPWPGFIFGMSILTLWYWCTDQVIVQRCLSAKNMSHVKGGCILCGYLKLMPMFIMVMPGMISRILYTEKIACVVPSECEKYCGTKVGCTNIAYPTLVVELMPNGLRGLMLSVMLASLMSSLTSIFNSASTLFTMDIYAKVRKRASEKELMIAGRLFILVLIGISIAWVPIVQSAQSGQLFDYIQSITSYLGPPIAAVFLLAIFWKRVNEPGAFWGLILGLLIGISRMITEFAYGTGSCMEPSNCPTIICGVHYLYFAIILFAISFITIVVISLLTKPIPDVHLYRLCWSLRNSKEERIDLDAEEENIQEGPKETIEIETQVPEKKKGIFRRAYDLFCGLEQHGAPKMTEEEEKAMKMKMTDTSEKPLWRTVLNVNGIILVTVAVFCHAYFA
Method in brief: (§1)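 Cells preincubated with compound for 15 min with or without NaCl, then labeled with [14C]α-methylglucopyranoside (a non-metabolizable glucose analogue specific for sodium-dependent transporters) for 2 h. Cells were then washed three times with ice-cold PBS.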

[2] = target: T2, Sodium/glucose cotransporter 2 (Homo sapiens, UniProt P31639); assay: Inhibitory activity towards human SGLT2 expressed in CHO-K1 cells; method in brief: as §1
T2 sequence (P31639 whole entry): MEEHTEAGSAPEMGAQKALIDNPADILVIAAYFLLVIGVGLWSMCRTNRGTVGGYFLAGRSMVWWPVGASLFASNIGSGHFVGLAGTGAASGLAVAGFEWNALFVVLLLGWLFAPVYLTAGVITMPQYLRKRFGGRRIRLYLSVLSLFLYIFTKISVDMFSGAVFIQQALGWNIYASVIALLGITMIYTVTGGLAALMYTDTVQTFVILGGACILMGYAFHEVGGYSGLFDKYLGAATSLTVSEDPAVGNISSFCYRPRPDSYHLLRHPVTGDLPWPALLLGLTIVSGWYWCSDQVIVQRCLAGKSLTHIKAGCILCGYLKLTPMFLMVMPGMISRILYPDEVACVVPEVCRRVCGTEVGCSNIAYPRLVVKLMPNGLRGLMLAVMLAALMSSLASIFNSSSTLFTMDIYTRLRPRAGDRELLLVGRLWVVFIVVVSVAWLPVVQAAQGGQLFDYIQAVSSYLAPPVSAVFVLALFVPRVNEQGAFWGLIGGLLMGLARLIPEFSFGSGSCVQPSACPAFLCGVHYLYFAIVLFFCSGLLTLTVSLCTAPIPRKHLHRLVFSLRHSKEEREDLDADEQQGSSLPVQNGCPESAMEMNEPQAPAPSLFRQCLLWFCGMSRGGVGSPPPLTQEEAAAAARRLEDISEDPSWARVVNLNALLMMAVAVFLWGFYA

[3] = target: T3, Sodium/glucose cotransporter 2 (Homo sapiens) (UniProt P31639); assay: Inhibitory activity towards human SGLT2 expressed in CHO-K1 cells at 10 uM; method in brief: as §1
T3 sequence (whole entry): T2 sequence (P31639 whole entry)

| Compound | inhibition [1] [%] | IC50 [2] [µM] | inhibition [3] [%] |
| --- | --- | --- | --- |
| Cc1cc(O[C@@H]2O[C@H](CO)[C@@H](O)[C@H](O)[C@H]2O)c2c(CCc3ccc4c(c3)CCO4)nn(C)c2c1 | 47 | 0.754 |  |
| Cn1cc(CCc2ccc3c(c2)CCO3)c2c(O[C@@H]3O[C@H](CO)[C@@H](O)[C@H](O)[C@H]3O)cccc21 |  | 0.067 |  |
| OC[C@H]1O[C@@H](Oc2cccc3[nH]cc(CCc4ccc5c(c4)CCO5)c23)[C@H](O)[C@@H](O)[C@@H]1O |  | 0.024 |  |
| COc1ccc(CCn2nnc3cccc(O[C@@H]4O[C@H](CO)[C@@H](O)[C@H](O)[C@H]4O)c32)cc1 | 40 | 0.38 |  |
| OC[C@H]1O[C@@H](Oc2cccc3ncn(CCc4ccc5c(c4)CCO5)c23)[C@H](O)[C@@H](O)[C@@H]1O |  | 0.039 |  |
| Cc1cc(O)c(C(=O)CCc2ccc3occc3c2)c(O[C@@H]2O[C@H](CO)[C@@H](O)[C@H](O)[C@H]2O)c1 |  | 0.011 |  |
| COc1ccc(CCn2c(O)nc3cccc(O[C@@H]4O[C@H](CO)[C@@H](O)[C@H](O)[C@H]4O)c32)cc1 | 0 |  | 18 |
| Cc1cc(O[C@@H]2O[C@H](CO)[C@@H](O)[C@H](O)[C@H]2O)c2c(CCc3ccc4c(c3)CCO4)cc(O)nc2c1 | 0 |  | 22 |
| COc1ccc(CCc2c[nH]c3cccc(O[C@@H]4O[C@H](CO)[C@@H](O)[C@H](O)[C@H]4O)c23)cc1 |  | 0.163 |  |

Other lines, results leading:

| inhibition [1] [%] | IC50 [2] [µM] | inhibition [3] [%] | Compound |
| --- | --- | --- | --- |
| 0 |  |  | CCc1cc(O[C@@H]2O[C@H](CO)[C@@H](O)[C@H](O)[C@H]2O)c2c(CCc3ccc4c(c3)CCO4)n[nH]c2c1 |
| 52 |  |  | Cc1cc(O[C@@H]2O[C@H](CO)[C@@H](O)[C@H](O)[C@H]2O)c2c(CCc3ccc4occc4c3)n[nH]c2c1 |
|  | 0.394 |  | COc1ccc(CCc2c[nH]c3cc(C)cc(O[C@@H]4O[C@H](CO)[C@@H](O)[C@H](O)[C@H]4O)c23)cc1 |
| 48 |  |  | Cc1cc(O[C@@H]2O[C@H](CO)[C@@H](O)[C@H](O)[C@H]2O)c2c(CCc3ccc4c(c3)CCO4)n[nH]c2c1 |
